Source: PubChem BioAssay (The Scripps Research Institute Molecular Screening Center)
The entries come from a sample that favours hits as a whole.
RORA inh: RORA (human) inhibition; 65,000 compounds, 0.43% hits; inhibition, % at 10 µM; CHO-K1 Gal4-RORA LBD luciferase reporter, luminescence; P35398;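 active means inhibition above the mean of all tested compounds plus 3 SD, cut at about 52% in these data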;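 further: 0% = RORA-transfected cells with DMSO and 100% = mock-transfected cells lacking RORA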
Target sequence (P35398 whole entry, looked up, the tested form may be a part): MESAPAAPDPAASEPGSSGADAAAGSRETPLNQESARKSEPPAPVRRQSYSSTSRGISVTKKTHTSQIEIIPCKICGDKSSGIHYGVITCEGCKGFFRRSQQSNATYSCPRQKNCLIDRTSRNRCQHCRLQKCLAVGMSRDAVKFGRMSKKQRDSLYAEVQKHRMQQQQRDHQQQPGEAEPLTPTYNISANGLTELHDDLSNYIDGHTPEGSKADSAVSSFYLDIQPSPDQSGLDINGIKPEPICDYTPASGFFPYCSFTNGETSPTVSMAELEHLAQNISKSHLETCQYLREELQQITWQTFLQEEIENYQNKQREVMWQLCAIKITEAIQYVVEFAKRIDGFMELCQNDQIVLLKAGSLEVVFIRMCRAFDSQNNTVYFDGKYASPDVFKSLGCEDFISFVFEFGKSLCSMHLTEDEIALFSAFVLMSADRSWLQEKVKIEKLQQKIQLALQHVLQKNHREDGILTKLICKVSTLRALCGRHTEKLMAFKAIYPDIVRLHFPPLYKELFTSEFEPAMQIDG
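Test system: CHO-K1 cells with Gal4-hRORA LBD fusion and pG5-luc reporter | Timing: 20 h compound treatment, 37 °C | Detection: Luminescence from basal luciferase reporter expression | Read-out basis: % inhibition of basal luciferase versus +RORA/-RORA DMSO controls | Repeats: One measurement per compound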
* = called active by the depositor.

SMILES	RORA inh
c1ccc(Cc2nc(-c3ccccn3)no2)cc1	-61
CC(=O)C(C)Oc1ccc2c3c(c(=O)oc2c1C)CCCC3 (configuration not stated)	-59
CN(C)c1ccc(-c2ccccc2)nn1	-56
C/C(=N\O)c1ccc2c3c([nH]c2c1)CCCC3	-54
c1ccc(Nc2nc3ccccc3[nH]2)nc1	-79
O=C(NCC1CCCO1)c1cccc(-n2cnnn2)c1 (configuration not stated)	11
O=C(Nc1nc2ccccc2[nH]1)c1ccc(F)cc1	54*
Cc1cc(/C=c2/sc3nc4ccccc4n3c2=O)c(C)n1-c1ccccn1	87*
Cc1oc(-c2ccc3c(c2)OCCO3)cc1C(=O)O	75*
CC(C)C(=O)Nc1ccc2c(c1)C(=O)N(CCC(=O)O)C2=O	3
CC(NC(=O)COc1cc(=O)n(C)c2ccccc12)c1ccc2c(c1)OCCO2 (configuration not stated)	-24
O=C(NCc1ccco1)c1cnn2c(C(F)(F)F)cc(-c3cccs3)nc12	2
CCOC(=O)c1[nH]c(C)c(C(=O)c2cc(F)ccc2F)c1C	8
COc1ccc(-c2csc(N3CCOCC3)n2)cc1OC	-61
O=C(Nn1c(C2CC2)nc2ccccc2c1=O)c1ccco1	12
O=C(Nc1ccc(Cl)cc1)c1ccc2c(c1)OCO2	-9
Cn1cc(Cl)c(-c2nc3ccccc3[nH]2)n1	-56
CC(=NC1CCCCC1)C1=C(O)c2ccccc2C1=O	-88
CCCC(=O)Nc1nc2ccc(OC)cc2s1	-56
Clc1ccc(-c2nnc(NC3=NCCCCC3)o2)cc1	65*
CCOc1ccc(OCc2ccc(C(=O)OCc3ccccn3)o2)cc1	58*
O=C1C(=O)N(CCCn2ccnc2)C(c2cccnc2)/C1=C(/O)c1ccccc1 (configuration not stated)	-10
COc1cccc(C2C(C(=O)c3ccco3)=C(O)C(=O)N2CCCN2CCOCC2)c1OC (configuration not stated)	5
Cn1ccnc1-c1nc2ccccc2[nH]c1=O	6
c1ccn2c(CNc3ncnc4sccc34)nnc2c1	-2
SMILES	RORA inh
CC1CCN(C(=O)CSc2nnc(-c3ccc(S(=O)(=O)N4CCOCC4)cc3)n2C)CC1	8
O=C(Nc1ccccc1)NC1(C(=O)N2CCN(c3ncccn3)CC2)CCCCC1	-16
O=C(Nc1ccc(-c2noc(CCc3ccccc3)n2)cc1)c1ccco1	-72
Cc1ccc(S(=O)(=O)N(CC(=O)N2CCCC2)C2CCCCC2)cc1	-2
Cc1ccc2c(c1)nnn2C1CCN(S(=O)(=O)c2ccc(C(=O)N3C(C)CCCC3C)cc2)CC1 (configuration not stated)	63*
Cc1cc(C)n(-c2nc(C)nc(N)n2)n1	-24
CC(=O)c1cccc(-n2nnnc2SCC(=O)Nc2ccccc2N2CCCCC2)c1	-14
O=C(O)CNC1=NCCC1	-16
COc1cc2c(cc1OC)C(C)N(C(=O)c1cc3ccccc3o1)CC2 (configuration not stated)	64*
CCCCc1ccc(S(=O)(=O)Nc2cc(C)on2)cc1	12
COc1ccc2[nH]c(=O)c3c(c2c1)OC(C)(C)C=C3	58*
Cc1ccc2c(c1)nnn2C1CCN(S(C)(=O)=O)CC1	16
COc1cc(-c2nnc3sc(-c4cccnc4)nn23)cc(OC)c1OC	15
COc1ccccc1-c1cn(S(=O)(=O)c2ccc(C)cc2)nc1N	-4
COc1ccc2[nH]c(C)c(CN3CCC(C)CC3)c(=O)c2c1	1
CCOC(=O)N1CCC(NC(=O)Cn2ncn3c(cc4sc(CC)cc43)c2=O)CC1	7
Nc1cc(C2CCCC2)nn1-c1ccccc1	-62
Cc1ccc(S(=O)(=O)Nc2cccc3ncccc23)s1	80*
CCOC(=O)COc1ccc2c(c1)C(=O)CC(C)(C)O2	-14
COc1cccc(NC(=O)CSc2nnc(-c3cc(C)n(-c4ccccc4)c3C)o2)c1	71*
Cc1onc(-c2ccccc2Cl)c1C(=O)NCCN1Cc2ccccc2C1=O	-2
CCOc1ccc(NC(=O)c2ccccc2OC)cc1	-49
Cc1ccccc1S(=O)(=O)Cc1ccc(C(=O)NCCCOC(C)C)o1	17
O=C(CCCOc1ccccc1)Nc1ccc2c(c1)OCCO2	4
